GPR7 antagonist – human neuropeptides B/W receptor 1 antagonism | GPR7-expressing cells, fluorescence antagonist assay | 1.1% of 290,000 active | inhibition, % at 4.4 µM | P48145; in the data active = inhibition above about 16%, passing the limit was not always enough;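 note: cells stimulated with the agonist NPW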
Target sequence (P48145 whole entry, looked up): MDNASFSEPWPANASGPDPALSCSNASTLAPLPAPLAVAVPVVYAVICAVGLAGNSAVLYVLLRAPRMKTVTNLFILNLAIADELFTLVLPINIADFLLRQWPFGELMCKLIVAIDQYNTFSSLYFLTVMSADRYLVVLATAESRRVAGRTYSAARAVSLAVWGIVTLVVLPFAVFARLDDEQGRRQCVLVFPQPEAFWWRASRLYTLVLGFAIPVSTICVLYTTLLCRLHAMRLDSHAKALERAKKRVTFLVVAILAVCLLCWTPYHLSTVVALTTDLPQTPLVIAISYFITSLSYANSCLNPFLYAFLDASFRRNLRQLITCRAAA
CHO parental Ca – counter-screen for OX1R antagonists: effect in parental CHO cells; parental CHO-K1, ATP-induced calcium, Fluo-8 fluorescence; inhibition, % at 5.6 µM; 0.63% of 330,000 active;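 active = inhibition above that plate's mean sample inhibition plus 3 SD, cut at about 26% in these data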
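test system = CHO parental line | reagent = ATP stimulus | measured by = intracellular calcium via Fluo-8 no-wash fluorescent dye | control set = ATP and no-ATP DMSO wells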
OX1R antag-1 – antagonists of human orexin 1 receptor. CHO/OX1R cells, Fluo-8 calcium fluorescence, orexin A. inhibition, % at 5 µM. 0.43% of 330,000 active. AID 434989;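 active = inhibition above its plate's threshold, mean inhibition of all tested compounds on the plate plus 3 SD, cut at about 37% in these data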
OX1R antag-2 – OX1R (human) antagonism; 1.8% of 330,000 active; O43613; OX1R-expressing cells, FRET antagonist read-out; inhibition, % at 6.6 µM; in the data active = inhibition mostly above about 38%, no sharp cut-off; inactive = mostly below about 40%
TAAR1 antag – antagonists of human TAAR1. CHO RD-HGA16 TAAR1, Fluo-8 calcium fluorescence, antagonist. inhibition, % at 3 µM. Q96RJ0. 1.5% of 360,000 active;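 active = inhibition above a per-plate cutoff, the mean inhibition of test compounds on that plate plus 3 SD, cut at about 49% in these data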
Target sequence (Q96RJ0 whole entry, looked up): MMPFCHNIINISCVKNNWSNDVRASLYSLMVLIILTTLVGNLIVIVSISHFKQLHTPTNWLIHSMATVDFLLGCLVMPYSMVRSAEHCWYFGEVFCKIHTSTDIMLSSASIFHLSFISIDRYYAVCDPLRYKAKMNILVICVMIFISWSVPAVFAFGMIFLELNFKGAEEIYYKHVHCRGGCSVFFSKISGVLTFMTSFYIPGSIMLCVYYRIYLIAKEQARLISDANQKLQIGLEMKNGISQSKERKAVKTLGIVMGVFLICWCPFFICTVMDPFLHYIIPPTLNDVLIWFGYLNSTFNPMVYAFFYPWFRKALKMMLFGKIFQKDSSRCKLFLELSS
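System: CHO RD-HGA16 cells bearing hTAAR1. Reagent: EC80 β-phenethylamine stimulus. Schedule: seeding 17-24 h prior, 75-min 37 °C, 30-min RT dye loading. Signal: Fluo-8 intracellular calcium dye fluorescence, real-time kinetic reads. Read-out: % inhibition from peak post-agonist over basal fluorescence ratio. Benchmarks: vehicle wells and EC80 agonist wells. Replicates: n of 1.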
TAAR1 agonist – agonists of human TAAR1; activation, % at 3 µM; CHO RD-HGA16 TAAR1, Fluo-8 calcium fluorescence; vehicle wells 0%, saturating PEA agonist 100%; 0.99% of 360,000 active;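 active = activation above the mean activation of all test compounds in the run plus 3 SD, cut at about 38% in these data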
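Repeats: no replicates (n 1) | Material: CHO-derived RD-HGA16 cells with stable Gα16 and human TAAR1 | Technique: Kinetic Fluo-8 calcium fluorescence | Schedule: 17-24 h seeding, 75 min 37 °C dye, 30 min RT | Evaluation: % activation from peak over basal fluorescence ratio, DMSO-to-PEA scaled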
nonsel antag count – nonselective antagonist in TAAR1 antagonist counter-screen; shares compounds with TAAR1 antag; inhibition, % at 3 µM; counterscreen cell line, calcium fluorescence, antagonist mode; 77% of 2,400 active; in the data active = inhibition above about 22%;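 note: CHO-Ga16 host cells stimulated with ATP at an EC80 level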
TAAR1 antag conf – confirmation of human TAAR1 antagonists. 40% of 2,400 active. inhibition, % at 3 µM. TAAR1-expressing cells, fluorescence antagonist read-out. shares compounds with TAAR1 antag; in the data active = inhibition above about 49%;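 note: CHO-Ga16 host cells challenged with agonist PEA near its EC80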
Ga16 nonsel ag – nonselective Ga16 agonism, counter-screen | shares compounds with TAAR1 antag | Ga16-expressing cells, calcium fluorescence, agonist counterscreen | activation, % at 3 µM | 18% of 2,400 active | AID 651953; in the data active = activation above about 12%
TAAR1 ag count – TAAR1 agonism, antagonist counter-screen. AID 651955. 2% of 2,400 active. shares compounds with TAAR1 antag. activation, % at 3 µM. hTAAR1 cell line, fluorescence activation, agonist mode; in the data active = activation above about 37%;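 note: CHO cells stably expressing TAAR1 with calcium dye readout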
Hits are given with their value; - = inactive; . = no result shown. An excerpt weighted towards active compounds, which were near 4.6% of everything screened.

SMILES | GPR7 antagonist | CHO parental Ca | OX1R antag-1 | OX1R antag-2 | TAAR1 antag | TAAR1 agonist | nonsel antag count | TAAR1 antag conf | Ga16 nonsel ag | TAAR1 ag count
C/C(=N\NC(=O)c1ccccc1Br)c1ccc(N2CCOCC2)cc1 | - | - | - | - | - | - | . | . | . | .
Cc1ccccc1C(=O)Nn1c(C)ccc1C | - | - | - | - | . | . | . | . | . | .
CC(C)(C)c1ccc(OCc2ccc(C(=O)Nc3cccnc3)o2)cc1 | - | 29.2 | - | - | 75.0 | - | 49.7 | 60.9 | - | -
COc1cccc(-c2c(C(=O)N/N=C/C3CC=CCC3)nnn2-c2nonc2N)c1 (centres undefined) | - | - | - | - | - | - | . | . | . | .
O=C(COC(=O)CCc1nc2ccccc2s1)Nc1nc(-c2ccccc2)cs1 | - | - | - | - | 55.1 | - | 33.0 | - | - | -
O=C(NCc1cccnc1)c1ccc(-c2ccc(Cl)cc2)o1 | - | - | - | - | - | - | . | . | . | .
CCOC(=O)c1cc2c(=O)n3ccccc3nc2n(Cc2ccco2)c1=NC(=O)c1cccc(OC)c1 | - | - | - | - | 56 | - | 25 | - | - | -
O=C(Nc1ccc(CN2CCOCC2)cc1)c1cccc(-c2cc3ccccc3oc2=O)c1 | - | - | - | - | 63.6 | - | 27.3 | - | - | -
O=C(N/N=C/c1cccc(Oc2ccc([N+](=O)[O-])cc2[N+](=O)[O-])c1)c1cncc(Br)c1 | - | - | - | - | 55.1 | - | 51.1 | 53.8 | 16.1 | -
Cc1ccc(C(C)C)c(OCCCn2ccnc2C)c1 | - | - | - | - | - | - | . | . | . | .
Cc1c(C(=O)N2CCN(c3ccccc3)CC2)oc2c1C(=O)CC(C)(C)C2 | - | - | - | - | 67.5 | - | 30.4 | 53.3 | - | -
N#Cc1nc(COc2ccccc2)oc1NCCN1CCOCC1 | - | - | - | - | - | - | . | . | . | .
CCN(CC)C(c1ccc(F)cc1)c1nnnn1C1CCCCC1 (centres undefined) | - | - | - | - | - | - | . | . | . | .
O=[N+]([O-])c1cccc(-c2ccc(/C=N/n3c(-c4ccccc4)n[nH]c3=S)o2)c1 | - | - | - | - | - | - | . | . | . | .
CC12CCC3C(CCC4CC(O)CCC43C)C1CC(O)C2 (centres undefined) | . | . | . | . | 78.8 | - | 35.0 | 56.4 | 11.8 | -
CN(C)/N=C/c1ccc(OS(=O)(=O)c2ccccc2)cc1 | - | - | - | - | - | - | . | . | . | .
CCOc1ccc(NC(=O)C(CC(=O)O)Cc2ccc(Br)cc2)cc1 (centres undefined) | - | - | - | - | - | - | . | . | . | .
O=C1CC(N(O)C2CC(=O)N(Cc3ccccc3)C2=O)C(=O)N1Cc1ccccc1 (centres undefined) | - | - | - | - | 68.2 | - | 32.6 | 53.6 | - | -
O=C(Cc1csc(NC(=O)Nc2cccc(Cl)c2)n1)NCc1ccccn1 | . | - | - | - | 64.7 | - | 29.1 | - | - | -
O=C(Nc1cccc(C(=O)Nc2ccc(Br)cc2)c1)c1ccccc1 | - | - | - | - | 76 | - | 44 | 57 | - | -
CCc1nc2ccc(C(=O)NCc3ccc4c(c3)OCO4)cn2c1N(C)CCC(C)C | . | . | . | . | 67.3 | - | - | - | - | -
CCc1cccc(NC(=O)CCc2nc(-c3cccs3)no2)c1 | - | - | - | - | - | - | . | . | . | .
Cc1cc(=O)[nH]c2c1c(=O)[nH]n2C1CC(C)N(C)CC1C (centres undefined) | - | - | - | - | - | - | . | . | . | .
CNC(=O)c1ccsc1NC(=O)C1CCN(S(=O)(=O)c2ccc(Cl)s2)CC1 | . | - | - | - | 58 | - | 29 | - | 15 | -
COCCn1nnnc1C(c1cc2cc(OC)ccc2[nH]c1=O)N1CCC(Cc2ccccc2)CC1 (centres undefined) | - | - | - | - | - | - | . | . | . | .
SMILES | GPR7 antagonist | CHO parental Ca | OX1R antag-1 | OX1R antag-2 | TAAR1 antag | TAAR1 agonist | nonsel antag count | TAAR1 antag conf | Ga16 nonsel ag | TAAR1 ag count
O=C(Nc1ccc(OCc2ccccc2)cc1)c1ccccc1 | - | - | - | - | - | - | . | . | . | .
O=C(OCC(=O)N1CCN(C(=O)c2ccco2)CC1)c1cc(-c2cccc(Br)c2)nc2ccccc12 | - | - | - | 61.6 | 57.8 | - | 34.3 | - | - | -
O=C(COC(=O)c1cc[n+]([O-])cc1)Nc1ccccc1Sc1ccccc1 | - | - | - | - | 105 | - | - | - | - | -
COc1cccc(N2CCN(C(=O)C3CCCN(c4ncnc5c4nc4n5CCCCC4)C3)CC2)c1 (centres undefined) | - | - | - | - | 54.6 | - | 34.3 | 48.6 | 12.3 | -
CC(C)(C)c1ccc(C#C[C@@H]2C=C[C@H](O)[C@@H](COC(=O)Nc3ccccc3)O2)cc1 | . | . | . | . | 50.7 | - | 25.7 | - | - | -
Cc1ccc2oc(=O)c3cc(C(=O)N4CCN(C(=O)c5ccco5)CC4)sc3c2c1 | - | - | - | - | . | . | . | . | . | .
C/C(=N\Nc1cccc2cccnc12)c1ccccc1O | - | - | - | - | - | - | . | . | . | .
O=C(C1CCCCC1)N1CCN=C1SCc1cccnc1 | - | - | - | - | - | - | . | . | . | .
COc1nc(N)c(C#N)c(-c2ccc(N(C)CCC#N)cc2)c1C#N | - | - | - | - | 81 | - | 29 | 52 | 17 | -
O=C(Nc1cccc(-c2cnc3ccccc3n2)c1)C1CC(=O)N(c2ccccc2)C1 (centres undefined) | - | - | - | - | 80.2 | - | 45.4 | 62.6 | 15.6 | -
CSCCC1NC(=O)N(CC(=O)Nc2ccc(N3CCCCC3)cc2)C1=O (centres undefined) | - | - | - | - | - | - | . | . | . | .
CCOc1ccc(OCCSc2nc3ccccc3c(=O)[nH]2)cc1 | - | - | - | - | 62.5 | - | - | - | - | -
COc1ccccc1NC(=O)Nc1nc(CC(=O)Nc2ccc(F)cc2)cs1 | . | - | - | - | 51.9 | - | 21.8 | - | - | -
Cc1nn(-c2ccccc2)c(C)c1NC(=O)COC(=O)CCOc1ccccc1 | . | - | - | - | - | - | . | . | . | .
Fc1ccc(C2N(c3ccccc3)C(=S)N3CCCN23)cc1 (centres undefined) | - | - | - | - | - | - | . | . | . | .
COc1cc(/C=N/Nc2nc(=O)[nH]nc2C)cc(OC)c1O | - | - | - | - | - | - | . | . | . | .

High-throughput results deposited in PubChem BioAssay by The Scripps Research Institute Molecular Screening Center.
